Compound activity deposited in PubChem by several laboratories.
Platelet DG rel: modulates dense granule release in human platelets | human platelet-rich plasma, SFLLRN dense granule ATP release, luminescence | inhibition, %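 (compounds screened at 7.5 µM in platelet-rich plasma)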 | hit rate 0.22% among 300,000 | AID 1663;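 active = mean replicate score, as percent of positive control, at or above 50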
SENP1 FRET inh: blocks the human SENP1 SUMO protease catalytic domain | hit rate 0.21% among 360,000 | AID 624204 | inhibition, % at 10 µM | recombinant SENP1 catalytic domain, CyPet-SUMO1-YPet FRET cleavage;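 active = inhibition at least 30% at 10 µM, raw YFP signal under a set limit, fluorescence ratio 0.5 to 1.5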;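 note: 0% = enzyme with DMSO and 100% = no enzyme wells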
Target sequence (Q9P0U3 419-644 limits assumed): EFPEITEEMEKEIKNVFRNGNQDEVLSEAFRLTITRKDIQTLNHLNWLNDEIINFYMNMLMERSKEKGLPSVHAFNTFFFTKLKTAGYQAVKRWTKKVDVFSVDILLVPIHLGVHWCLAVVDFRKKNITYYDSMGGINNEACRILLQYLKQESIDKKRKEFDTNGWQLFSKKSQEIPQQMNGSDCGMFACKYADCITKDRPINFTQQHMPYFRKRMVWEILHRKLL
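Assay system – human recombinant His6-tagged SENP1 catalytic domain enzyme · Input – SENP1 enzyme, 20 pM final · Buffer or medium – Tris pH 8 buffer plus EDTA, NaCl, BME, BSA, NP40, catalase · Schedule – 50 min reaction at room temperature · Technique – FRET read of cyan and yellow fluorescence · Control set – no-enzyme wells low, DMSO-plus-enzyme wells high control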
SENP8 block-1: blocks the human protease SENP8; Q96LD8; purified SENP8, Z-RLRGG-aminoluciferin cleavage, luminescence; inhibition, % at 10 µM; hit rate 1.2% among 330,000; in the data active = inhibition above about 50%
Target sequence (Q96LD8 whole entry, looked up): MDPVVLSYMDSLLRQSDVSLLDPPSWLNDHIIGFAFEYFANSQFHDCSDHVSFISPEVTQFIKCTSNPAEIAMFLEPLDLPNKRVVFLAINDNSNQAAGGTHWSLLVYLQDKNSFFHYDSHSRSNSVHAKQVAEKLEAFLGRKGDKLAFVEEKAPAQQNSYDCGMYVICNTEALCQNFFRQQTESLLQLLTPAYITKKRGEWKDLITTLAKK
SENP8 block-2: blocks human SENP8 cleavage of Nedd8 substrate | AID 602440 | inhibition, % at 20 µM | recombinant SENP8, Nedd8 substrate fluorescence | Q96LD8 | hit rate 0.64% among 360,000; in the data active = inhibition mostly above about 40%, no sharp cut-off; inactive = mostly below about 27%
SENP6 inh: blocks the human protease SENP6; Q9GZR1; Recombinant SENP6 catalytic domain, aminoluciferin luminescence; inhibition, % at 10 µM; hit rate 1.8% among 330,000; AID 2599;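 active = inhibition above about 50% at the single tested dose, limit read from the data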;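 note: plate controls were DMSO wells with enzyme for no effect and DMSO wells lacking enzyme for full effect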
SENP7 block: inhibitors of human SENP7 protease; Q9BQF6; recombinant SENP7, Z-RLRGG-aminoluciferin luminescence, 40 min; inhibition, % at 5 µM; hit rate 1.5% among 330,000; AID 434973;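 active = inhibition above about 50% at the single test dose, limit read from the data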;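 note: plate controls were DMSO with enzyme for no effect and no enzyme buffer wells for full effect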
SENP8 inh conf: confirmation of human SENP8 protease inhibitors. purified SENP8, Nedd8-AMC/pro-Nedd8 cleavage fluorescence, 30 min. hit rate 15% among 1,400. inhibition, % at 25 µM. shares compounds with SENP8 block-2; in the data active = inhibition mostly above about 39%, no sharp cut-off; inactive = mostly below about 34%
An asterisk follows results filed as active; ? = inconclusive; . = not tested or not shown; ! = a repeat was not active. This is a sample that favours compounds with a hit; in the whole collection about 2.6% have one here.

SMILES	Platelet DG rel	SENP1 FRET inh	SENP8 block-1	SENP8 block-2	SENP6 inh	SENP7 block	SENP8 inh conf
CS(=O)(=O)N1CCN(c2ccc([N+](=O)[O-])c(NCc3ccccc3)c2)CC1	8	0	-9	45*	-4	-13	23
O=C(Nc1ccc(N2CCN(C(=O)c3ccc(Cl)cc3)CC2)cc1)c1ccc([N+](=O)[O-])o1	-9	3	.	33*	.	.	26
COc1ccc(S(=O)(=O)N2CCC(C(=O)N3CCN(c4ccccc4OC)CC3)CC2)cc1	-10	-2	0	43*	-2	-4	4
COc1ccc(N2C(=O)[C@@H]3[C@H](C2=O)[C@H]2c4ccccc4C=CN2[C@@H]3C(C)=O)cc1	.	-19	.	63*	.	.	93*
O=C(NCCc1ccccc1F)C1C(=O)Nc2ccccc2C(=O)N1C1CCCCC1 (stereo not given)	.	1	.	8	.	.	.
C[C@H]1CN([C@@H](C)CO)C(=O)CCCn2nncc2CO[C@@H]1CN(C)C(=O)c1ccc(N2CCN(C)CC2)cc1	.	4	.	50*	.	.	0
Cc1cccc(-n2cnc3sc(C)c(C)c3c2=O)c1	-3	0	-13	7	6	1	.
CN(C(=O)CSc1cn(CC(=O)N2CCOCC2)c2ccccc12)c1ccccc1	1	0	-1	8	0	3	.
CC(N=Cc1ccccc1O)c1ccccc1 (stereo not given)	-6	-3	-11	14	-7	-1	.
O=C(CN(C(=O)c1csnn1)c1ccc(F)c(Cl)c1)NC1CCCC1	10	2	3	3	-13	1	.
CCOC(=O)/C(C#N)=C\C=C1C=CN(C)C=C1	3	-17	2	52*	9	11	36
O=C(CSc1nnnn1C1CC2C=CC1C2)Nc1ccc(C(=O)O)cc1 (stereo not given)	7	1	0	11	-4	-4	.
CCc1ccccc1N1C(=O)C2CC(C)=C(C)CC2C1=O (stereo not given)	1	3	0	41*	-19	0	3
CC1CCN(c2cc(N3CCOCC3)c([N+](=O)[O-])cc2F)CC1	7	10	0	41*	-24	1	23
Cc1cccc(C(=O)NC2C(=O)NNC2c2ccc(Cl)cc2)c1 (stereo not given)	7	1	-2	44*	19	14	22
CCCNc1nc(N)nc(-c2cc(Cl)ccc2OC)n1	-3	2	-8	15	1	-2	.
C=C(C)c1cc2c(ccc3ccc(=O)oc32)o1	.	-15	-8	-10	-6	-5	.
CC(C)N(C(=O)CSc1nn2c(=O)c(C(C)(C)C)nnc2s1)c1ccccc1	-1	1	0	40*	-13	0	10
Cc1ccc(C2=N/C(=C\c3cccs3)C(=O)N2Nc2ccccc2)cc1	8	-23	4	42*	-1	-4	31
CCN(CC)c1ncnc2c1cnn2Cc1ccc(Cl)cc1	8	3	1	41*	13	5	3
Cc1ccc(C)c(NC(=S)/C(=C(\[O-])c2ccc(Cl)s2)[n+]2ccccc2)c1	4	-6	-2	69*	38	-1	41
CC(C)CC(=O)NC(=S)Nc1ccccc1N1CCCC1	-3	1	10	59*	27	7	41
O=C(O)c1cccc(C(=O)O)c1	-3	1	-17	45*	-9	12	12
CCOc1ccc(N2Nc3n[nH]c(N)c3N2)cc1	0	3	-18	49*	16	-1	35
COc1ccccc1-n1nnnc1SCC(=O)N1CCCC1=O	16	1	-7	13	-2	11	.
SMILES	Platelet DG rel	SENP1 FRET inh	SENP8 block-1	SENP8 block-2	SENP6 inh	SENP7 block	SENP8 inh conf
O=C(Nc1ccc(N2CCCC2)cc1)c1ccc([N+](=O)[O-])cc1Cl	-2	4	-4	43*	-15	-7	16
N/C(Cn1cncn1)=N\OC(=O)c1ccc(Cl)cc1	-11	4	-6	17	-5	-6	.
N#CCCN(C(=O)CSc1nc2ccccc2c(=O)[nH]1)c1ccc(F)cc1	.	1	-11	-6	15	5	.
Cc1ccc2c(c1)c(/C=C/c1cc[n+](C)cc1)c(C)n2C	3	-19	4	44*	2	3	20
CCc1nc2ccccc2c(C(=O)OCCN2C(=O)c3ccccc3C2=O)c1C	0	1	5	42*	1	3	32
CCN(CC)S(=O)(=O)c1cccc(C(=O)Oc2cccc(NC(=O)c3cccs3)c2)c1	-6	0	-8	19	-3	-3	.
COc1ccc(-c2csc(NC(C)c3nc4cc(C(F)(F)F)ccc4n3CCOCCO)n2)cc1 (stereo not given)	-1	-2	2	-17	-11	3	.
O=C(c1ccc([N+](=O)[O-])o1)N1CCN(Cc2ccccc2)CC1	-4	0	1	42*	-4	24	29
CCC(C)C(NC(N)=O)C(=O)Nc1ccc(OCc2ccccc2)cc1 (stereo not given)	5	4	2	49*	0	8	20
Nc1ncc([N+](=O)[O-])c(Oc2ccccc2F)n1	1	1	0	49*	-46	-3	9
O=C(NCc1cccs1)C1CCCN1C(=O)Nc1ccccc1[N+](=O)[O-] (stereo not given)	-2	2	-7	8	-7	-11	.
CCCCn1c(N)c(N(CC(C)C)C(=O)c2cc(-c3ccc(F)cc3)nc3ccccc23)c(=O)[nH]c1=O	-25	-18	-6	-51	-6	-3	.
O=C(Nc1c(-c2ccccc2)[nH][nH]c1=O)c1ccco1	.	1	.	64*	.	.	18
CC(C)(C)c1ccc(C(=O)NNc2cc(N3CCOCC3)nc(N3CCOCC3)n2)cc1	-4	-5	3	10	45	31	.
CCc1cc(C(=O)N2CCCC(Nc3ccc(F)c(F)c3)C2)n(C)n1 (stereo not given)	-12	3	8	12	-4	2	.
CC1(C(=O)Nc2ccc3c(c2)OCCO3)CCN1Cc1ccc2ccccc2c1 (stereo not given)	.	-1	.	40*	.	.	-12
CC(C)C(NC(=O)c1ccccc1NC(=O)C(C)(C)C)C(=O)N1CCOCC1 (stereo not given)	.	-1	5	-20	0	-4	.
Cc1cc(C)n2[nH]c(=O)c(N=Nc3ccc(S(N)(=O)=O)cc3)c2n1	5	4	0	20	17	1	.
CCn1c(SCc2cccc(C(=O)O)c2)nnc1-c1ccccc1	?	1	0	48*	-2	1	22
OC(C[n+]1ccccc1)c1ccccc1 (stereo not given)	1	3	-7	11	19	3	.
CN1C(=O)/C(=C2\SC(N3CCCCCC3)=NC2=O)c2ccccc21	2	2	-23	13	-12	-3	.
CC(C)(C)Nc1nc(N2CCCC2)nc(N2CCCC2)n1	-7	0	-1	44*	-3	7	16
